Measurements from ChEMBL document CHEMBL3585325, “Discovery of (1R,2S)-2-{[(2,4-Dimethylpyrimidin-5-yl)oxy]methyl}-2-(3-fluorophenyl)-N-(5-fluoropyridin-2-yl)cyclopropanecarboxamide (E2006): A Potent and Efficacious Oral Orexin Receptor Antagonist” (J Med Chem, 2015).
≈ marks a conversion by molar mass, not a printed value.

Tests used:
[1] = target: CYP3A (Homo sapiens, UniProt P08684+P20815+P24462+Q9HB55); experiment: Time dependent inhibition of CYP3A in human liver microsomes assessed as enzyme activity using midazolam as substrate at 10 uM incubated for 30 mins prior to substrate addition for 10 mins by LC-MS/MS analysis; assay type: ADME; design: scale not given: the % may be the effect or the level left; conditions: probe midazolam, read-out: Activity
Procedure, shortened: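 Test compound at 10 μM preincubated 30 min at 37 °C with human liver microsomes (0.2 mg/mL), with or without an NADPH-generating system. Mixture then diluted 10-fold into a marker-substrate cocktail plus NADPH system and incubated 10 min at 37 °C. Midazolam served as the CYP3A probe. Metabolites measured by LC−MS/MS. Result is the residual activity with NADPH relative to without, as % of control.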

[2] = target: T1, Orexin receptor type 2 (Homo sapiens, UniProt O43614); experiment: Binding affinity to human OX2R by radioligand displacement binding assay
T1 sequence (O43614 whole entry): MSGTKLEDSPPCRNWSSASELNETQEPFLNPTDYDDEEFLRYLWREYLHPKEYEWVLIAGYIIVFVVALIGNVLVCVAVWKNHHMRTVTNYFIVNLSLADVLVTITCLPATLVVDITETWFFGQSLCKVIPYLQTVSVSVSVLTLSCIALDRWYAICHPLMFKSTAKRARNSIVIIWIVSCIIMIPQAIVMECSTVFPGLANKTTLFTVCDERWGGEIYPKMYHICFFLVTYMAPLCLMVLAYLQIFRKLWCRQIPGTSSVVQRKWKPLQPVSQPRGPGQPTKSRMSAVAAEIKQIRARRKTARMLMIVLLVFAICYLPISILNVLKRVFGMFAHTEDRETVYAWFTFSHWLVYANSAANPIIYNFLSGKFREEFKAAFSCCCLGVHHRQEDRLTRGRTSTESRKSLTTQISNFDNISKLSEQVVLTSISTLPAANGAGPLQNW

[3] = Activity at P-gp (unknown origin) assessed as corrected flux ratio; assay type: ADME; conditions: human
Procedure, shortened: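 Reported as corrected flux ratio, i.e. the MDR1 flux ratio divided by the PK1 flux ratio.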

[4] = target: T2, Orexin/Hypocretin receptor type 1 (Homo sapiens, UniProt O43613); experiment: Binding affinity to human OX1R by radioligand displacement binding assay
T2 sequence (O43613 whole entry): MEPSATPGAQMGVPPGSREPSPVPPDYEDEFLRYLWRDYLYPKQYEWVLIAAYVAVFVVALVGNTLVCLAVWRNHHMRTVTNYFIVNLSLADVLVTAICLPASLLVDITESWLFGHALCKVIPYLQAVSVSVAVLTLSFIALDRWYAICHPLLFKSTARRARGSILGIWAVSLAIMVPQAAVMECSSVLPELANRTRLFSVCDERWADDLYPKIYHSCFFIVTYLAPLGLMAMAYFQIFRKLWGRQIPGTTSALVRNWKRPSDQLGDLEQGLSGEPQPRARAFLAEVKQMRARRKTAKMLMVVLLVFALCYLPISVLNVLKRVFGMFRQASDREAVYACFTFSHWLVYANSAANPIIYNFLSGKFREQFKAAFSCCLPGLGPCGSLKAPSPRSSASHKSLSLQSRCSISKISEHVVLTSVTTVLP
Procedure, shortened: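 Ki values come from single experiments run in triplicate.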

[5] = target: Voltage-gated inwardly rectifying potassium channel KCNH2 (Homo sapiens, UniProt Q12809); experiment: Inhibition of human ERG
Voltage-gated inwardly rectifying potassium channel KCNH2, sequence (Q12809 whole entry): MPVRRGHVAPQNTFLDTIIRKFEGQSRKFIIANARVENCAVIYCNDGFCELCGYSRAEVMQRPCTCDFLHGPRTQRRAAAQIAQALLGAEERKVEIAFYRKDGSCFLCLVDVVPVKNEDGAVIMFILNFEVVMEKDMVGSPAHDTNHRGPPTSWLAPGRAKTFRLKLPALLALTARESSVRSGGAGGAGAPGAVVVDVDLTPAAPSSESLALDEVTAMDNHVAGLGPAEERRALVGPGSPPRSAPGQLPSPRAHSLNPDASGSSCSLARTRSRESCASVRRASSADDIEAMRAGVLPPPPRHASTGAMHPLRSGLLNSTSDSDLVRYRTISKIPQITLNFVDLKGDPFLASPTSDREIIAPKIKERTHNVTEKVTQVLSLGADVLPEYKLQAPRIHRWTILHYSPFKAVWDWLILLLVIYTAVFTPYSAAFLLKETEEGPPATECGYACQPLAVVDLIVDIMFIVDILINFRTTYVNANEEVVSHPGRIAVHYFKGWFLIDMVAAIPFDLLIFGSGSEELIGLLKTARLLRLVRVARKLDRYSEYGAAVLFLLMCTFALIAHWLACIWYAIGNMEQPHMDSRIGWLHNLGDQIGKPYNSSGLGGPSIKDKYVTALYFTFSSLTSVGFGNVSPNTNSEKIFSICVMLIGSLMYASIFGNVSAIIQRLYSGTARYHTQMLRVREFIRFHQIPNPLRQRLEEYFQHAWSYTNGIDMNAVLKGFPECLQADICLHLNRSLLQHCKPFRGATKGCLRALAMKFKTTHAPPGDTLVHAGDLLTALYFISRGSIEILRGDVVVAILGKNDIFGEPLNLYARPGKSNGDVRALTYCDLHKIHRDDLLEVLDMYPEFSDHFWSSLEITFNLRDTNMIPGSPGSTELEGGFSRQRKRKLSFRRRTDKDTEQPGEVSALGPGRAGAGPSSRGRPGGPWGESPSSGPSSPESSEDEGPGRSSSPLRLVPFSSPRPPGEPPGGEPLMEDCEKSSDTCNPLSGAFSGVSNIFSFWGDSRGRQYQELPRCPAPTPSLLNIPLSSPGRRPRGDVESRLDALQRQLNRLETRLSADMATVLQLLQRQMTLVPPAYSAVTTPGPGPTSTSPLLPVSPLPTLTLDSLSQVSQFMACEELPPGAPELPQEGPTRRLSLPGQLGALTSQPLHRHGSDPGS

[6] = Aqueous solubility of the compound in Dulbecco's phosphate buffered saline at pH 7.4 by DMSO solution precipitation method; assay type: physicochemical
Procedure, shortened: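 Solubility in Dulbecco's PBS at pH 7.4, measured at room temperature by precipitation from a DMSO solution.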

[7] = test system: Mus musculus; experiment: Sleep promoting activity in C57BL/6NCrlCrlj mouse assessed as reduction in wakefulness time at 30 mg/kg, po administered immediately prior to beginning of dark cycle measured during first 3 hrs after drug administration by electroencephalogram/electromyogram analysis (reference value: 116.7 min); assay type: functional
Procedure, shortened: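 Male C57BL/6NCrlCrlj mice implanted with EEG/EMG electrodes were dosed orally in 10% Cremophor EL, 5% DMSO in saline just before lights-off (ZT12) and recorded from ZT12 to ZT20. Group sizes were n=6 dosed and n=7 vehicle. Stages were scored by software with blinded visual confirmation; cumulative first-3-h times are mean with SEM. Dunnett's test was run after one-way ANOVA.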

Structure (SMILES): Cc1ncc(OC[C@@]2(c3ccccc3)C[C@H]2C(=O)Nc2ccccn2)c(C)n1
- activity at 10 min, 10 µM [1]: 99%
- Ki [2]: 80 nM
- Ratio [3]: 1.9
- Ki [4]: 1020 nM

Structure (SMILES): Cc1ncc(OC[C@@]2(c3cccc(F)c3)C[C@H]2C(=O)Nc2cc(C)c(F)cn2)c(C)n1
- activity at 10 min, 10 µM [1]: 83%
- IC50 [5]: > 10000 nM
- Ki [2]: 4 nM
- solubility kinetic [6]: 46 µM (≈ 19.5 µg/mL)
- Ratio [3]: 1.4
- Ki [4]: 2 nM

Structure (SMILES): Cc1cc(OCC2(c3ccccc3)CC2C(=O)Nc2ccc(C#N)cn2)cc(C)n1 (racemic)
- activity at 10 min, 10 µM [1]: 94%
- Ki [2]: > 2000 nM
- Ki [4]: > 2000 nM

Structure (SMILES): Cc1ncc(OC[C@@]2(c3ccccc3)C[C@H]2C(=O)Nc2ccncc2)c(C)n1
- activity at 10 min, 10 µM [1]: 110%
- Ki [2]: 163 nM
- Ratio [3]: 6
- Ki [4]: 1580 nM

Structure (SMILES): COCc1nc(C)ncc1OC[C@@]1(c2ccccc2)C[C@H]1C(=O)Nc1ccc(C#N)cn1
- activity at 10 min, 10 µM [1]: 92%
- Ki [2]: 9 nM
- solubility kinetic [6]: 93 µM (≈ 39.9 µg/mL)
- Ratio [3]: 4
- Ki [4]: 43 nM

Structure (SMILES): Cc1ncc(OC[C@@]2(c3ccccc3)C[C@H]2C(=O)Nc2cccc(F)n2)c(C)n1
- activity at 10 min, 10 µM [1]: 94%
- Ki [2]: 56 nM
- Ratio [3]: 1.4
- Ki [4]: 138 nM

Structure (SMILES): CCn1cc(OC[C@@]2(c3ccccc3)C[C@H]2C(=O)Nc2ccc(C#N)cn2)c(C)n1
- activity at 10 min, 10 µM [1]: 93%
- Ki [2]: 8 nM
- solubility kinetic [6]: 64 µM (≈ 25.7 µg/mL)
- Ratio [3]: 0.9
- Ki [4]: 171 nM

Structure (SMILES): CCc1nc(C)ncc1OC[C@@]1(c2ccccc2)C[C@H]1C(=O)Nc1ccc(C#N)cn1
- activity at 10 min, 10 µM [1]: 91%
- Ki [2]: 7 nM
- solubility kinetic [6]: 44 µM (≈ 18.2 µg/mL)
- Ratio [3]: 2.1
- Ki [4]: 121 nM

Structure (SMILES): Cc1ccc(OCC2(c3ccccc3)CC2C(=O)Nc2ccc(C#N)cn2)c(C)n1 (racemic)
- activity at 10 min, 10 µM [1]: 34%
- Ki [2]: 222 nM
- solubility kinetic [6]: 22 µM (≈ 8.77 µg/mL)
- Ki [4]: 938 nM

Structure (SMILES): Cc1ncc(OC[C@@]2(c3ccccc3)C[C@H]2C(=O)Nc2ccc(Cl)cn2)c(C)n1
- activity at 10 min, 10 µM [1]: 88%
- Ki [2]: 2 nM
- Time [7]: 68.2 min
- Ratio [3]: 1.3
- Ki [4]: 39 nM

Structure (SMILES): Cc1ncc(OC[C@@]2(c3ccccc3F)C[C@H]2C(=O)Nc2ccc(F)cn2)c(C)n1
- activity at 10 min, 10 µM [1]: 77%
- IC50 [5]: 5900 nM
- Ki [2]: 17 nM
- Ratio [3]: 1.4
- Ki [4]: 81 nM

Structure (SMILES): Cc1cnc(OC[C@@]2(c3ccccc3)C[C@H]2C(=O)Nc2ccc(C#N)cn2)c(C)n1
- activity at 10 min, 10 µM [1]: 97%
- Ki [2]: 21 nM
- solubility kinetic [6]: 47 µM (≈ 18.8 µg/mL)
- Ratio [3]: 1.3
- Ki [4]: 73 nM

Structure (SMILES): Cc1ccnc(NC(=O)[C@@H]2C[C@@]2(COc2cnc(C)nc2C)c2ccccc2)c1
- activity at 10 min, 10 µM [1]: 90%
- Ki [2]: 29 nM
- Ratio [3]: 1.5
- Ki [4]: 224 nM

Structure (SMILES): Cc1ncc(OC[C@@]2(c3ccccc3)C[C@H]2C(=O)Nc2ccc(C#N)cn2)c(C)n1
- activity at 10 min, 10 µM [1]: 96%
- Ki [2]: 49 nM
- solubility kinetic [6]: 80 µM (≈ 32 µg/mL)
- Ratio [3]: 2.7
- Ki [4]: 2490 nM

Structure (SMILES): Cc1ncc(OC[C@@]2(c3ccc(F)c(F)c3)C[C@H]2C(=O)Nc2ccc(F)cn2)c(C)n1
- activity at 10 min, 10 µM [1]: 75%
- Ki [2]: 4 nM
- Ki [4]: 14 nM

Structure (SMILES): CCn1cc(OCC2(c3ccccc3)CC2C(=O)Nc2ccc(C#N)cn2)c(C)n1 (racemic)
- activity at 10 min, 10 µM [1]: 84%
- Ki [2]: 10 nM
- solubility kinetic [6]: 78 µM (≈ 31.3 µg/mL)
- Ratio [3]: 1.5
- Ki [4]: 391 nM

Structure (SMILES): Cc1nn(C)cc1OCC1(c2ccccc2)CC1C(=O)Nc1ccc(C#N)cn1 (racemic)
- activity at 10 min, 10 µM [1]: 85%
- Ki [2]: 204 nM
- solubility kinetic [6]: 85 µM (≈ 32.9 µg/mL)
- Ki [4]: > 2000 nM

Structure (SMILES): COc1cc(NC(=O)[C@@H]2C[C@@]2(COc2cnc(C)nc2C)c2ccccc2)ncc1F
- activity at 10 min, 10 µM [1]: 86%
- Ki [2]: 6 nM
- Ratio [3]: 1.6
- Ki [4]: 3 nM

Structure (SMILES): Cc1ncc(OC[C@@]2(c3ccccc3)C[C@H]2C(=O)Nc2cc(C)c(F)cn2)c(C)n1
- activity at 10 min, 10 µM [1]: 89%
- Ki [2]: 4 nM
- solubility kinetic [6]: 51 µM (≈ 20.7 µg/mL)
- Time [7]: 67.1 min
- Ki [4]: 6 nM

Structure (SMILES): Cc1ncc(OC[C@@]2(c3cc(F)cc(F)c3)C[C@H]2C(=O)Nc2ccc(F)cn2)c(C)n1
- activity at 10 min, 10 µM [1]: 62%
- IC50 [5]: 4800 nM
- Ki [2]: 3 nM
- Ratio [3]: 1.5
- Ki [4]: 7 nM

Structure (SMILES): Cc1ccc(NC(=O)[C@@H]2C[C@@]2(COc2cnc(C)nc2C)c2ccccc2)nc1
- activity at 10 min, 10 µM [1]: 22%
- Ki [2]: 34 nM
- Ratio [3]: 1.3
- Ki [4]: 124 nM

Structure (SMILES): Cc1ncc(OC[C@@]2(c3ccc(F)cc3)C[C@H]2C(=O)Nc2ccc(F)cn2)c(C)n1
- activity at 10 min, 10 µM [1]: 85%
- IC50 [5]: 2200 nM
- Ki [2]: 8 nM
- Ratio [3]: 1.3
- Ki [4]: 39 nM

Structure (SMILES): Cc1ncc(OC[C@@]2(c3ccccc3)C[C@H]2C(=O)Nc2cccnc2)c(C)n1
- activity at 10 min, 10 µM [1]: 104%
- Ki [2]: 50 nM
- Ratio [3]: 4.4
- Ki [4]: 391 nM

Structure (SMILES): CCn1cc(OC[C@]2(c3ccccc3)C[C@@H]2C(=O)Nc2ccc(C#N)cn2)c(C)n1
- Ki [2]: > 2000 nM
- Ki [4]: > 2000 nM

Structure (SMILES): Cc1ncc(OC[C@@]2(c3ccccc3)C[C@H]2C(=O)Nc2ccc(F)cn2)c(C)n1
- activity at 10 min, 10 µM [1]: 87%
- IC50 [5]: 7700 nM
- Ki [2]: 7 nM
- solubility kinetic [6]: 92 µM (≈ 36.1 µg/mL)
- Time [7]: 72.3 min
- Ratio [3]: 1.7
- Ki [4]: 137 nM
